What all share (format): tissue-based
Test [1] concerns the target T1, 5-hydroxytryptamine receptor 1A (Rattus norvegicus, UniProt P19327).
T1 sequence (P19327 whole entry): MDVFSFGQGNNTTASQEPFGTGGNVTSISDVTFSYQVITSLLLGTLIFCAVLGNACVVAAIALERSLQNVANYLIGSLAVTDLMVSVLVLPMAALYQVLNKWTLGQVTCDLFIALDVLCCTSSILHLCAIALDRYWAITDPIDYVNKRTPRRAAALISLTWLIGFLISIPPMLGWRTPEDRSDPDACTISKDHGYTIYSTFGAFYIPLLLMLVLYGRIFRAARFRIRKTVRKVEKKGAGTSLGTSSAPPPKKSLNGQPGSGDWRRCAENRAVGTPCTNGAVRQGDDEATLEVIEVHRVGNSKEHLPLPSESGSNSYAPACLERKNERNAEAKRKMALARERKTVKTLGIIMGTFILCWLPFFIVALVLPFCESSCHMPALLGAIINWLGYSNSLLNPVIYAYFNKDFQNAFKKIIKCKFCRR
Briefly: Evaluated for binding affinity towards 5-hydroxytryptamine 1A receptor in rat brain.

For test [2], the target named is T2, 5-hydroxytryptamine receptor 1A (Rattus norvegicus) (UniProt P19327).
T2 sequence (whole entry): T1 sequence (P19327 whole entry)
In words: Hill coefficient in rat brain 5-hydroxytryptamine 1A assay.

For test [3], the target named is T1, 5-hydroxytryptamine receptor 1A. In words: Binding affinity towards 5-hydroxytryptamine 1A receptor in rat brain. The gist of the method: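 Rat hippocampal membranes (male Sprague-Dawley, ca. 220 g), homogenized in 50 mM Tris-HCl/0.5 mM EDTA/10 mM MgSO4, washed, preincubated 15 min at 37 °C; 0.1 nM [3H]8-OH-DPAT with 4 mg wet tissue in Tris pH 7.7 with pargyline, ascorbate; eleven competitor concentrations; 37 °C 20 min; nonspecific with 1 μM 8-OH-DPAT; filtration, scintillation counting; Ki by Cheng–Prusoff.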

Molecules are shown by their SMILES.

As to `O=C1c2ccccc2C(=O)N1CCN1CCN(c2ccccc2)CC1`, in test [1], the inhibition constant (Ki) (as a rule, a measure of affinity in units of concentration, obtained from inhibition or displacement) is > 10000 nM.
As for `c1ccc(N2CCNCC2)cc1` [PHENYLPIPERAZINE], the Hill coefficient (usually the slope factor of the fitted curve) in test [2] was 0.95. Moreover, in test [1], the affinity, expressed as Ki, was 380 nM.
Taken in the same sequence, the figures for `COc1ccccc1N1CCN(CCCCNC(=O)c2ccccc2)CC1` were 0.88 and 2 nM.
In the same order, the values of `FC(F)(F)c1cccc(N2CCNCC2)c1` are 0.97 and 175 nM.
Taken in the same sequence, the figures for `O=C1c2ccccc2C(=O)N1CCCCN1CCN(c2cccc3ccccc23)CC1` were 1.16 and 1 nM.
On to `O=C1c2ccccc2C(=O)N1CCCCCN1CCN(c2ccccc2)CC1`, for which the Hill coefficient in test [2] is 0.91. The Ki in test [1] was found to be 8.5 nM.
In the same order, the values of `c1ccc2cc(N3CCNCC3)ccc2c1` are 1.02 and 2900 nM.
In the case of `O=C1c2ccccc2C(=O)N1CCCCN1CCN(c2ncccn2)CC1`, the Hill coefficient in test [2] was determined as 1.03. This compound also gave a Ki in test [1] of 36 nM.
In the same order, the values of `O=C1c2ccccc2C(=O)N1CCCCN1CCN(c2ccccc2)CC1` are 0.99 and 10 nM.
As for `NCCCCN1CCN(c2ccccc2)CC1`, the inhibition constant (Ki) in test [1] is > 6000 nM.
Regarding `O=C(NCCCCN1CCN(c2ncccn2)CC1)c1ccccc1`, the Hill coefficient in test [2] is 0.79. Moreover, the Ki in test [1] was found to be 60 nM.
Taken in the same sequence, the figures for `c1ccc(C2CCNCC2)cc1` were 0.97 and 1520 nM.
Taken in the same sequence, the figures for `Clc1cccc(N2CCNCC2)c1` [CHLOROPHENYLPIPERAZINE] were 0.91 and 130 nM.
In test [2], `COc1ccccc1N1CCNCC1` registered a Hill coefficient of 0.88. In addition, the Ki in test [1] stood at 68 nM.
In the same order, the values of `c1ccc2c(N3CCNCC3)cccc2c1` are 0.85 and 11 nM.
Taken in the same sequence, the figures for `O=C1c2ccccc2C(=O)N1CCCN1CCN(c2ccccc2)CC1` were 0.99 and 200 nM.
In the case of `CC1(C)CC(=O)N(CCCCN2CCN(c3ncccn3)CC2)C(=O)C1`, the Hill coefficient in test [2] was 1.
In test [2], `COc1ccc(Cl)cc1N1CCNCC1` had a Hill coefficient of 0.97. The same compound showed a Ki in test [1] of 870 nM.
Taken in the same sequence, the figures for `CC(=O)NCCCCN1CCN(c2ccccc2)CC1` were 0.99 and 250 nM.
Taken in the same sequence, the figures for `c1cnc(N2CCNCC2)nc1` [2-PIPERAZIN-1-YL-PYRIMIDINE] were 0.95 and 1410 nM.
`O=C(NCCCCN1CCN(c2ccccc2)CC1)c1ccccc1`: in test [2], the Hill coefficient was 0.82. Moreover, in test [3], the affinity, expressed as Ki, was 11 nM.
